Consider one molecule from ChEMBL document CHEMBL4130442, “Design, synthesis and structure-activity relationship studies of a focused library of pyrimidine moiety with anti-proliferative and anti-metastasis activities in triple negative breast cancer” (Eur J Med Chem, 2017).

One data set has as its system MDA-MB-468. Nature of the data set: Antiproliferative activity against human MDA-MB-468 cells incubated for 24 hrs by MTT assay. The class given is functional, cell-based. Particulars: MDA-MB-468, 24 h. (Tetrazolium dyes change colour on reduction, which living cells bring about.)
Data set [1] concerns the target T1, Platelet-derived growth factor receptor beta (Homo sapiens, UniProt P09619). Briefly: Inhibition of PDGFRbeta (unknown origin) using ATP and enzyme substrate by kinase-glo Plus luminescence kinase assay. On the technique in general: Kinase-Glo reads ATP consumption through a luciferase reaction.
For data set [2], the system named is MDA-MB-231. Briefly: Induction of autophagy in human MDA-MB-231 cells assessed as change in p62 protein level at 2.5 uM incubated for 24 hrs by Western blot method relative to untreated control. The class given is functional. Summed up: (§1)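 MDA-MB-231 cells were exposed for 24 h. Adherent and floating cells were pooled and lysed for 1 h at 4 °C in 50 mM Hepes pH 7.4 with 1% Triton X-100, orthovanadate, NaF, EDTA, PMSF, aprotinin and leupeptin. After 12,000 rpm clearing, equal protein was run on 10-15% SDS-PAGE and blotted to PVDF. Detection used HRP-ECL, with β-actin as loading control and densitometric quantification.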

The subject of data set [3] is MDA-MB-231. Briefly: Induction of autophagy in human MDA-MB-231 cells assessed as change in p62 protein level at 10 uM incubated for 24 hrs by Western blot method relative to untreated control. The class given is functional. A digest of the protocol:
as §1

For data set [4], the system named is MDA-MB-231. Nature of the data set: Induction of apoptosis in human MDA-MB-231 cells assessed as change in cleaved caspase-3 protein level at 5 uM incubated for 24 hrs by Western blot method relative to untreated control. The class given is functional. A digest of the protocol:
as §1
(In general: A western blot detects proteins with antibodies after separation by electrophoresis.)

Data set [5] has as its target T1, Platelet-derived growth factor receptor beta. Briefly: Inhibition of PDGFRbeta in human MDA-MB-231 cells assessed as ULK Ser555 phosphorylation level at 2.5 uM incubated for 24 hrs by Western blot relative to untreated control. The class given is cell-based. Summed up:
(§2)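 Cells were treated 24 h at several concentrations. Pooled adherent and floating cells were lysed in Hepes 50 mM pH 7.4 / 1% Triton X-100 buffer with vanadate, NaF, EDTA, PMSF, aprotinin and leupeptin. Equal protein was run on 10-15% SDS-PAGE and blotted to PVDF. PDGFR-β-AKT-ULK1 pathway phospho-proteins were probed and detected by ECL, with β-actin as loading control.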

The target is the same in data set [6]. Briefly: Inhibition of PDGFRbeta in human MDA-MB-231 cells assessed as ULK Ser555 phosphorylation level at 10 uM incubated for 24 hrs by Western blot relative to untreated control. The class given is cell-based. Summed up: as §2
The subject of data set [7] is MDA-MB-231. Briefly: Induction of autophagy in human MDA-MB-231 cells assessed as change in Beclin-1 protein level at 2.5 uM incubated for 24 hrs in absence of PDGFRbeta siRNA by Western blot method relative to untreated control. The class given is functional. A digest of the protocol:
as §1

Data set [8] concerns MDA-MB-231. Nature of the data set: Induction of autophagy in human MDA-MB-231 cells assessed as change in LC3-2 protein level at 2.5 uM incubated for 24 hrs in absence of PDGFRbeta siRNA by Western blot method relative to untreated control. The class given is functional. Summed up:
(§3)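 Before treatment, MDA-MB-231 cells were transfected with control or PDGFR-β siRNA, then exposed to 2.5 μM compound for 24 h. Lysates of pooled adherent and floating cells were immunoblotted (10-15% SDS-PAGE, PVDF, ECL) for PDGFR-β-AKT-ULK1 autophagy signalling markers, with β-actin as loading control.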

In data set [9] the test system is MDA-MB-231. Briefly: Induction of autophagy in human MDA-MB-231 cells assessed as change in LC3-2 protein level at 2.5 uM incubated for 24 hrs in presence of PDGFRbeta siRNA by Western blot method relative to untreated control. The class given is functional. Summed up: as §3
Data set [10] deals with T1, Platelet-derived growth factor receptor beta. Nature of the data set: Inhibition of PDGFRbeta in human MDA-MB-231 cells assessed as PDGFRbeta Tyr740 phosphorylation level at 2.5 uM incubated for 24 hrs in presence of control siRNA by Western blot relative to untreated control. The class given is cell-based. Summed up:
(§4)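 Cells were transfected with control or PDGFR-β siRNA, then treated with 2.5 μM compound for 24 h. PDGFR-β-AKT-ULK1 pathway phospho-proteins were assessed by western blot: lysis in Hepes pH 7.4 / Triton buffer, 10-15% SDS-PAGE, PVDF, ECL detection, β-actin as loading control.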

The target is the same in data set [11]. Briefly: Inhibition of PDGFRbeta in human MDA-MB-231 cells assessed as Akt Thr305 phosphorylation level at 2.5 uM incubated for 24 hrs in presence of control siRNA by Western blot relative to untreated control. The class given is cell-based. A digest of the protocol:
as §4

Data set [12] has the same target. Briefly: Inhibition of PDGFRbeta in human MDA-MB-231 cells assessed as Akt Ser473 phosphorylation level at 2.5 uM incubated for 24 hrs in presence of control siRNA by Western blot relative to untreated control. The class given is cell-based. A digest of the protocol:
as §4

Data set [13] deals with MDA-MB-231. Briefly: Activation of ERK in human MDA-MB-231 cells assessed as ERK Thr202/Tyr204 phosphorylation level at 2.5 to 10 uM incubated for 24 hrs by immunocytochemistry. The class given is cell-based. A digest of the protocol:
(§5)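 MDA-MB-231 cells (ATCC; DMEM, 10% FBS, 5% CO2) were treated, blocked in PBS with 1.5% goat serum, then given p-ERK antibody (1:200 in PBS with 1% BSA) overnight at 4 °C. TRITC-labelled secondary antibody followed for 1 h at room temperature. Nuclear fluorescence was read by microscopy.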

Data set [14] deals with MDA-MB-231. Briefly: Activation of ERK in human MDA-MB-231 cells assessed as ERK phosphorylation level at 2.5 to 10 uM incubated for 24 hrs by immunofluorescence assay. The class given is cell-based. A digest of the protocol:
as §5

For data set [15], the system named is MDA-MB-231. Nature of the data set: Effect on total c-Raf protein level in human MDA-MB-231 cells at 5 uM incubated for 24 hrs in presence of PDGFRbeta siRNA by Western blot relative to untreated control. Particulars: mda-mb-231, 24 h. The class given is cell-based.
For data set [16], the system named is MDA-MB-231. Nature of the data set: Effect on total MEK1/2 protein level in human MDA-MB-231 cells at 2.5 uM incubated for 24 hrs in presence of PDGFRbeta siRNA by Western blot relative to untreated control. The class given is cell-based. To be noted: mda-mb-231, 24 h.
Data set [17] concerns MDA-MB-231. Nature of the data set: Effect on total MEK1/2 protein level in human MDA-MB-231 cells at 10 uM incubated for 24 hrs in presence of PDGFRbeta siRNA by Western blot relative to untreated control. The class given is cell-based. Particulars: mda-mb-231, 24 h.
For data set [18], the system named is MDA-MB-231. Briefly: Effect on total ERK1/2 protein level in human MDA-MB-231 cells at 10 uM incubated for 24 hrs in presence of PDGFRbeta siRNA by Western blot relative to untreated control. The class given is cell-based. Particulars: mda-mb-231, 24 h.
The target of data set [19] is T1, Platelet-derived growth factor receptor beta. Nature of the data set: Inhibition of PDGFRbeta in human MDA-MB-231 cells assessed as C-Raf Ser259 phosphorylation level at 2.5 uM incubated for 24 hrs in presence of PDGFRbeta siRNA by Western blot relative to untreated control. The class given is cell-based.
For data set [20] the target is unchanged. Nature of the data set: Inhibition of PDGFRbeta in human MDA-MB-231 cells assessed as C-Raf Ser338 phosphorylation level at 5 uM incubated for 24 hrs in presence of PDGFRbeta siRNA by Western blot relative to untreated control. The class given is cell-based.
The target in data set [21] is Mitogen-activated protein kinase; ERK1/ERK2 (Homo sapiens) (UniProt P27361+P28482). Nature of the data set: Inhibition of ERK1/2 in human MDA-MB-231 cells assessed as ERK1/2 Thr202/Tyr204 phosphorylation level at 10 uM incubated for 24 hrs in presence of PDGFRbeta siRNA by Western blot relative to untreated control. The class given is cell-based.
In data set [22] the test system is MDA-MB-231. Nature of the data set: Effect on total Ras protein level in human MDA-MB-231 cells at 5 uM incubated for 24 hrs by Western blot relative to untreated control. To be noted: mda-mb-231, 24 h.

The structures appear in SMILES notation. Activity calls are given as the source filed them. No cut-off for these calls is given here.

T1 sequence (P09619 whole entry): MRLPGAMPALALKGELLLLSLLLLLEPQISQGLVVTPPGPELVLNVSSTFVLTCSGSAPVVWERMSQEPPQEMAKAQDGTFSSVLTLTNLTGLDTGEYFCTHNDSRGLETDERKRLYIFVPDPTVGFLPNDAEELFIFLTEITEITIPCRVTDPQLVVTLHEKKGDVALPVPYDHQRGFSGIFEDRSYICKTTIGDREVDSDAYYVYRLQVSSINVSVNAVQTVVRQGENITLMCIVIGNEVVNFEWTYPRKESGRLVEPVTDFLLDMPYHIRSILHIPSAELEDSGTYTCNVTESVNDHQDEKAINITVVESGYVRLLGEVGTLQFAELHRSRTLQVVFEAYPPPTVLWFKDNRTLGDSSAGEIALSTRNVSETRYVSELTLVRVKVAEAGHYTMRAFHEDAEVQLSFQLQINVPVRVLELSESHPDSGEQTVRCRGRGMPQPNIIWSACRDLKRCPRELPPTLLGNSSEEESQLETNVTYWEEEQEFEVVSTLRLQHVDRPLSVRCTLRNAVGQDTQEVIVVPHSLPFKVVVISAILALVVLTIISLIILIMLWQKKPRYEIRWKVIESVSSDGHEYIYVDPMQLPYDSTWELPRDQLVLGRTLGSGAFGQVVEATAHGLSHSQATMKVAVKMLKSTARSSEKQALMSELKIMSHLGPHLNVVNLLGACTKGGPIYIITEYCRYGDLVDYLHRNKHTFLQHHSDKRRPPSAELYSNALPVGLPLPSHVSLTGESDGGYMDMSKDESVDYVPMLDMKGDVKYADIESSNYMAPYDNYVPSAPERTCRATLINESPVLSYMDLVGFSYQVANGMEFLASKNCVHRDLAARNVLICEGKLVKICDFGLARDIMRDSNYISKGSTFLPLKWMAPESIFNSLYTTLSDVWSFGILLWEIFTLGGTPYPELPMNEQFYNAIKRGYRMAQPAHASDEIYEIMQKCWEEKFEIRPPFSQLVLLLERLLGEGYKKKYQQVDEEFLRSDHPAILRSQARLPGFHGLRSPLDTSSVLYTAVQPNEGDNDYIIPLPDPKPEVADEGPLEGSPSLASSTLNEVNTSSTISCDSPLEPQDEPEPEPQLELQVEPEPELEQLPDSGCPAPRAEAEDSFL
Mitogen-activated protein kinase; ERK1/ERK2 (Homo sapiens), sequence (P27361 whole entry, looked up): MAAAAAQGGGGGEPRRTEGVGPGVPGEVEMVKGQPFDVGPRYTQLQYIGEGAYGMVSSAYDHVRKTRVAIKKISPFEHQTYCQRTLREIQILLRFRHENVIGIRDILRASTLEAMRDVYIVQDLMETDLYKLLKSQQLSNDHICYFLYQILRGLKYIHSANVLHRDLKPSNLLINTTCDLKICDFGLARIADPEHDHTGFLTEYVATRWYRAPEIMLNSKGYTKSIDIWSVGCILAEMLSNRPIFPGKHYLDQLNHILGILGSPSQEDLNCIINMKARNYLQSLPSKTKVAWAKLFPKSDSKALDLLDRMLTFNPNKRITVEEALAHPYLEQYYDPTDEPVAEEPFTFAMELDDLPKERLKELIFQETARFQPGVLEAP
Mitogen-activated protein kinase; ERK1/ERK2 (Homo sapiens), sequence (P28482 whole entry, looked up): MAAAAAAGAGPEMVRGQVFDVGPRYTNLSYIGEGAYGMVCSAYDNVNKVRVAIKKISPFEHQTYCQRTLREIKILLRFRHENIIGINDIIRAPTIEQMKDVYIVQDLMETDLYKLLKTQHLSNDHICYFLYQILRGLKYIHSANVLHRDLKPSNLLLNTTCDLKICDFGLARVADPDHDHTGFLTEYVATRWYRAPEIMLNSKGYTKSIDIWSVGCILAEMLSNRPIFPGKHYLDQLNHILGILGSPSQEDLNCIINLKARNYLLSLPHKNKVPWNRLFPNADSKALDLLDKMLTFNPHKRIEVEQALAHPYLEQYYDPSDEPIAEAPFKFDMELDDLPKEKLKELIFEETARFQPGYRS

What is called IC50 is the concentration that inhibits the measured activity by half. Take `COc1cccc(Nc2cc(N3CCN(C(=O)Nc4ccc(C(F)(F)F)cc4)CC3)ncn2)c1`: the IC50 with MDA-MB-468 is 3.19 µM; in data set [1] it was 7.8 µM. Further, the “fold change (FC)” value in the data set with MDA-MB-231 [2] is 0.78; with MDA-MB-231 [3], 0.55; with MDA-MB-231 [4], 0.88; in data set [5], 4.5; in data set [6], 5.6; in the data set with MDA-MB-231 [7], 4.02. For the same molecule, the “fold change (FC)” value with MDA-MB-231 [8] came to 2.87; in the data set on MDA-MB-231 [9], 3.01; in data set [10], 0.08; in data set [11] it was 0.1; in data set [12] it was 0.88; in the data set on MDA-MB-231 [15], 0.82. Besides, the “fold change (FC)” value with MDA-MB-231 [16] came to 1.05; in the data set on MDA-MB-231 [17] it was 1.03; in the data set with MDA-MB-231 [18], 1.53; in data set [19], 0.95; in data set [20], 0.78; in data set [21], 2.38. The “fold change (FC)” value with MDA-MB-231 [22] is given as 1.35. The result with MDA-MB-231 [13] and with MDA-MB-231 [14] was Active.
